The sample as a whole holds a higher share of hits than the screen did.
ABCB6 inh MLPCN: human ABCB6 transporter inhibition; Q9NP58; K562-ABCB6 porphyrin accumulation, flow cytometry, 1 h; active compounds read low; fluorescence ratio to DMSO, % at 10 µM; 0.19% of 360,000 active;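 active = fluorescence ratio to DMSO below 75%, the collection mean minus 3 SD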;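 note: signal is porphyrin accumulated inside mitochondria; 100% equals median channel fluorescence of DMSO control wells; lower ratio means ABCB6 inhibition with less porphyrin fluorescence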
ABCG2 inh: human ABCG2 inhibition, ABCB1 as counter-screen | IgMXP3 cells, JC-1 efflux, flow cytometry | inhibition, % at 6.6 µM | 0.1% of 190,000 active | AID 1325;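 active = inhibition above 80%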;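 note: 0% = DMSO and 100% = nicardipine control wells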
Target sequence (Q9UNQ0 whole entry, looked up): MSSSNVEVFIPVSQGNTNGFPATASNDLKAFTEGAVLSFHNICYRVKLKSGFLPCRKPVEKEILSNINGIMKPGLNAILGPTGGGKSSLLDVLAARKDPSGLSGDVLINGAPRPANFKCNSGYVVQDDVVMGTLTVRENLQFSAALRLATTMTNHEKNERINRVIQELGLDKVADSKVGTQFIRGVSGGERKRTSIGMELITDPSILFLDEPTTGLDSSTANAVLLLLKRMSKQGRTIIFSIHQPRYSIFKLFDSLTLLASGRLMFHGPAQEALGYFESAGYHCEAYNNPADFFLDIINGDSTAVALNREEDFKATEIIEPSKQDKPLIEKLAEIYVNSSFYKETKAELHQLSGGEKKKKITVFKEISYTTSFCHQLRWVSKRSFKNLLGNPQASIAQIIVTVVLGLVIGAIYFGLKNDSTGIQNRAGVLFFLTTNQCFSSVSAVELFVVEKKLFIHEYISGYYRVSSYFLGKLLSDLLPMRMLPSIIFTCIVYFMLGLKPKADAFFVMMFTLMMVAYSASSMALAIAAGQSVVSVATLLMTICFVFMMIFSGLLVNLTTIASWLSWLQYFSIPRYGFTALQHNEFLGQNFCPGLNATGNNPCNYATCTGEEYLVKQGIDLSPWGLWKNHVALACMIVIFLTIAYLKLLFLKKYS
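Test system: IgMXP3 (ABCG2) plus far-red-tagged CCRF-Adr (ABCB1) cells / Amount: 3 million cells/mL in well / Reagent: JC-1 transporter substrate / Timing: 10 min compound exposure, 25 °C / Signal: flow cytometry, 530 nm JC-1 signal / Read-out: percent efflux inhibition, scaled nicardipine 100% to DMSO 0% / Benchmarks: nicardipine as high control, DMSO as low control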
FLuc inh counter: Photinus pyralis luciferase inhibition counter-screen; P08659; ATPLite firefly luciferase biochemical luminescence, 10 min; inhibition, % at 10 µM; 1.5% of 200,000 active; AID 1006;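 active = inhibition above about 50% when tested at 10 µM, limit read from the data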
ABCB1 inh: inhibitors of human ABCB1 transporter, ABCG2 counter-screen; P08183; CCRF-Adr cells, JC-1 efflux, flow cytometry; inhibition, % at 6.6 µM; 0.067% of 190,000 active; in the data active = inhibition above about 40%;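 note: 0% = vehicle and 100% = reference inhibitor; higher value means more JC-1 retained so stronger ABCB1 efflux block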
Diaph act CS: activates diaphorase or chemically reduces, flagging diaphorase assay artifacts; Diaphorase/resazurin coupled assay, resorufin fluorescence, 16 min; active compounds read high; 1 = vehicle wells, 0 = NADH-free wells; activation factor at 20 µM; 0.005% of 190,000 active;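 active = diaphorase activity raised at least twofold by the compound at 20 µM; inactive = activation factor below 2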
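Test system: Clostridium kluyveri diaphorase, purified enzyme. Buffer or medium: 50 mM HEPES pH 7.4 buffer plus MgCl2 and Tween 20. Also added: 0.114 mM NADH and 0.1 mM resazurin, final amounts. Dosing: compound 20 µM once, DMSO 1%. Schedule: 16 min enzyme reaction, ambient temperature. Detection: fluorescence of resorufin, 544 nm excitation, 590 nm emission.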
FLuc stim CS: affects firefly luciferase, flagging false hits in luciferase stimulation screens | ATPlite luciferase biochemical, luminescence, 10 min; 0 = ATP-free wells, 1 = DMSO control | AID 1027 | 200,000 tested, under 10 active | activation factor at 10 µM | P08659;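 active = luciferase activation factor, scaled between plate controls, of at least 2 with compound at 10 µM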
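test system = cell-free luciferase reagent | medium = PBS as buffer for the ATP substrate | dosing = test compounds dosed from 2 mM stocks in 100% DMSO | incubation = 10 min at ambient temperature | detection = luminescence measurement of luciferase light output | benchmarks = low control with PBS replacing ATP, high control enzyme plus ATP without compound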
An asterisk follows results filed as active; i = inactive; · = no result given.

SMILES | ABCB6 inh MLPCN | ABCG2 inh | FLuc inh counter | ABCB1 inh | Diaph act CS | FLuc stim CS
Cc1cc(C)nc(NS(=O)(=O)c2ccc(NC(=O)c3cc(=O)c4ccccc4o3)cc2)n1 | 101.0 | · | · | · | · | ·
COC(=O)CCC(=O)c1oc2ccc(OC)cc2c1N | 106.0 | 3.5 | 56.0* | 0.4 | 0.9 | 0.4
Cc1cccc(-n2ccc(=O)c(C(=O)Nc3ccc(S(=O)(=O)N4CCOCC4)cc3)n2)c1 | 96.0 | · | · | · | · | ·
COc1ccccc1C(=O)Nc1ccc(N2CCCCC2)cc1 | 136.0 | 28.3 | 71.3* | 0.5 | 1 | 0.3
COc1ccccc1NC(=O)CCCCCN1C(=O)c2cccc([N+](=O)[O-])c2C1=O | 91.0 | · | · | · | · | ·
COc1ccc(C(=O)Nc2ccccc2C(=O)O)cc1NC(=O)C(c1ccccc1)c1ccccc1 | 102.0 | · | · | · | · | ·
CN(C)c1ccc(/C=N\NC(=O)c2csnn2)cc1 | 101.0 | -1.4 | 60.2* | -0.5 | 1.1 | 0.4
CN=c1scc(C)n1/N=C/c1ccc(O)cc1O | 110.0 | 5.4 | 80.7* | -0.1 | 0.9 | 0.2
Oc1c(N=Nc2ccccn2)ccc2ccccc12 | 102.0 | 3.8 | 90.7* | 0.2 | 0.7 | 0.1
C/C(=N\Nc1ncc(Cl)cc1Cl)c1ccccn1 | 128.0 | 19.4 | 94.4* | 2.3 | 0.8 | 0.1
Clc1ccc2nc(-c3ccc(Br)s3)cn2c1 | 104.0 | 14.8 | 78.5* | 0.1 | 0.8 | 0.2
CC(C)(C)OC(=O)CNC(=O)c1[nH]cnc1C(=O)NCCCCCNC(=O)OC(C)(C)C | 74.0* | · | · | · | · | ·
COc1ccc(-c2coc3cc(OC)ccc3c2=O)cc1 | 95.0 | · | · | · | · | ·
CC(=NNC(=O)Cn1ccc(C(F)(F)F)n1)c1ccc(-n2ccnc2)cc1 | 103.0 | · | · | · | · | ·
COc1cc(/C=N/Nc2cccc3cccnc23)cc(OC)c1O | 103.0 | -0.1 | 85.9* | -0.1 | 0.6 | 0.1
c1ccc2sc(NCC3CCCO3)nc2c1 (centres undefined) | 95.0 | 0.2 | 25.3 | 0.0 | 1 | 0.7
O=c1c2ccccc2nc(N/N=C/c2ccc(O)cc2)n1O | 98.0 | -2.0 | 93.8* | -0.5 | 1 | 0.1
COc1cccc(OC)c1C(=O)NC(=S)Nc1ccc2c(c1)OCCO2 | 97.0 | 0.7 | 10.6 | -0.3 | 0.8 | 0.9
CCN(CC)C(=O)Cn1cc(S(=O)(=O)CC(=O)Nc2ccc(C(N)=O)cc2)c2ccccc21 | 97.0 | · | · | · | · | ·
COc1ccc(-c2nsc3c(N4CCCC4)ncnc23)cc1 | 97.0 | 11.7 | 86.3* | 1.3 | 1 | 0.1
c1ccc2sc(NN=C3CCCCCC3)nc2c1 | 96.0 | 22.1 | 89.0* | 1.2 | 0.8 | 0.1
C/C(=N/NC(=O)Cn1nc2ccccc2n1)c1ccc(F)cc1 | 74.0* | 1.9 | -3.4 | 0.2 | 1 | 1
COc1ccc2c(c1)C(=O)/C(=C/C=C/c1ccccc1)CC2 | 88.0 | 1.2 | 22.5 | 0.0 | 0.9 | 0.8
CCCCc1ccc(-c2ccc(C)cc2O)nc1 | 96.0 | 1.9 | 75.4* | 0.4 | 1 | 0.2
O=Nc1ccc(NOC(=O)c2ccccc2Br)cc1 | 96.0 | -2.0 | 76.8* | -0.6 | 1 | 0.2
SMILES | ABCB6 inh MLPCN | ABCG2 inh | FLuc inh counter | ABCB1 inh | Diaph act CS | FLuc stim CS
Cc1ccc(OCCC(=O)OCC(=O)Nc2cc(S(=O)(=O)N(C)C)ccc2C)cc1 | 243.0 | 2.0 | 58.4* | 0.3 | 0.9 | 0.4
COc1ccccc1C(=O)Nc1cc(C)c(OCC(=O)N2CCOCC2)c(C)c1 | 98.0 | · | · | · | · | ·
CC(C)Oc1cccc(-c2cc(C(=O)N3CCN(S(C)(=O)=O)CC3)c3ccccc3n2)c1 | 87.0 | 3.4 | 51.8* | 2.5 | 1.1 | 0.5
CCCC(=O)Nc1ccc(NC(=O)c2ccccc2)nc1 | 96.0 | · | · | · | · | ·
CC(C)(C)CC(=O)O/N=C(\N)c1ccccn1 | 95.0 | 7.6 | 51.1* | 0.1 | 1 | 0.5
CC(/C=C(\NC(=O)c1ccccc1)C(=O)N=Nc1c(O)[nH]c2ccc(C)cc12)=C\c1ccccc1 | 73.0* | -0.5 | -4.4 | -0.5 | 1 | 1
COc1cc(/C=N/NC(=S)N/N=C/c2cc(OC)c(OC)c(OC)c2)cc(OC)c1OC | 96.0 | 19.5 | 68.3* | -0.6 | 1.1 | 0.3
CN1CCCN(S(=O)(=O)c2cccc(C#N)c2)CC1 | 94.0 | · | · | · | · | ·
CN(/N=C/c1cccnc1)c1cnc2ccccc2n1 | 93.0 | 3.2 | 50.9* | 0.7 | 1.1 | 0.5
O=C(N/N=C/c1ccc2c(c1)OCO2)C(=O)Nc1ccccc1Cl | 98.0 | · | · | · | · | ·
COc1ccccc1N1CCN(C(=O)CCNC(=O)c2ccco2)CC1 | 99.0 | · | · | · | · | ·
Cc1ccc(NC(=O)c2csc(-c3ccccc3)c2C)cc1 | 101.0 | 9.8 | 85.3* | 0.4 | 1 | 0.1
CN=c1scc(C)n1/N=C/c1cc(Br)c(O)c(Br)c1 | 95.0 | -2.8 | 32.0 | -0.3 | 0.8 | 0.7
CC(=O)N/N=C/c1c(C)[nH]n(-c2ccccc2)c1=O | 102.0 | 2.1 | 3.7 | 1.0 | 0.4 | 1
CCc1ccc(Nc2nnc(SCC(=O)NCCN3C(=O)CSC3=O)s2)cc1 | 103.0 | 5.4 | 84.1* | 0.2 | 1 | 0.2
COc1ccc(NC(=O)c2cc(-c3cccc(OC)c3)on2)cc1 | 97.0 | 2.1 | -1.6 | -0.2 | 1 | 1
COCCN1C(=O)/C(=C/c2ccc(N3CCCC3)cc2C)SC1=S | i | 90.6* | 10.9 | 66.6* | 0.7 | 0.9
CC(=O)c1cccc(N/C=C\C(=O)c2ccc(C)cc2)c1 | 98.0 | 19.7 | 91.2* | 5.3 | 0.9 | 0.1
Oc1ccc(/C=N/NC(=S)Nc2cccnc2)cc1 | 131.0 | · | · | · | · | ·
Cc1cc(C)n(-c2nc(NC(C)(C)C)nc(NC(C)(C)C)n2)n1 | 99.0 | 3.7 | -3.4 | 1.4 | 1.1 | 1
CCc1ccc(-c2cn3c(n2)SCC3)cc1 | 104.0 | -0.4 | 64.1* | 0.0 | 0.8 | 0.4
CCc1ccc(CN2CCCC(C(=O)N3CCCCC3)C2)cc1 (centres undefined) | 101.0 | · | · | · | · | ·
O=C(N/N=C1\C/C(=N\NC(=O)c2ccncc2)c2ccccc21)c1ccncc1 | 118.0 | 0.0 | 69.1* | 0.0 | 0.7 | 0.3
COC(=O)C/C=C/N(Cc1ccccc1OC)S(=O)(=O)CCl | 108.0 | · | · | · | · | ·
Clc1ccc(Cl)c(OCCN2CCOCC2)c1 | 91.0 | -3.1 | 0.6 | -0.5 | 1 | 1
CCn1c(/C=C/c2cc[n+](C)cc2)nc2ccccc21 | 92.0 | · | · | · | · | ·
COc1cc(C(=O)Nc2cc(S(C)(=O)=O)ccc2Cl)ccc1OCC(=O)N1CCOCC1 | 97.0 | · | · | · | · | ·
O=C(COc1ccc(F)c(Cl)c1)NC(=O)NC1CCCC1 | 96.0 | · | · | · | · | ·
COC(=O)c1c(C)[nH]c(C(=O)/C=C/c2ccccc2)c1C | 100.0 | 0.2 | 58.2* | 0.2 | 0.9 | 0.4
Cc1oc(-c2ccc3c(c2)OCCO3)cc1C(=O)O | 106.0 | 1.7 | 61.6* | 0.1 | 1 | 0.4

Compound activity deposited in PubChem BioAssay by several laboratories.
